Measurements: ChEMBL document CHEMBL6177937, “Design, synthesis, and biological evaluation of novel thiazole derivatives as PI3K/mTOR dual inhibitors” (RSC Med Chem, 2024)

How the values were obtained:
Type in all cases: functional
HL-60 [1] = experiment: Cell cycle arrest in human HL-60 cells assessed as decrease in accumulation of cells at G2/M-phase at 2.32 uM measured after 24 hrs by propidium iodide staining based flow cytometry relative to control; set-up: scale not given: the % may be the effect or the level left
SR = experiment: Growth inhibition of human SR cells measured after 48 hrs by SRB assay
How it was run: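 NCI 60-line SRB screen: cells seeded […], grown 24 h at 37°C, 5% CO2, then exposed 48 h to five concentrations (10-fold or ½-log dilutions from DMSO stock). Adherent cells fixed with cold TCA (final 10%), suspension cells with 80% TCA (final 16%); SRB stained, read at 515 nm. GI50 from time-zero, control and treated absorbances.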

HL-60 [2] = experiment: Cell cycle arrest in human HL-60 cells assessed as increase in accumulation of cells at G0/G1-phase at 2.32 uM measured after 24 hrs by propidium iodide staining based flow cytometry relative to control
HL-60 [3] = experiment: Cell cycle arrest in human HL-60 cells assessed as decrease in accumulation of cells at S-phase at 2.32 uM measured after 24 hrs by propidium iodide staining based flow cytometry relative to control; set-up: scale not given: the % may be the effect or the level left
HL-60 [4] = experiment: Cell cycle arrest in human HL-60 cells assessed as increase in accumulation of cells at G0/G1-phase at 2.29 uM measured after 24 hrs by propidium iodide staining based flow cytometry relative to control
HL-60 [5] = experiment: Cell cycle arrest in human HL-60 cells assessed as decrease in accumulation of cells at S-phase at 2.29 uM measured after 24 hrs by propidium iodide staining based flow cytometry relative to control; set-up: scale not given: the % may be the effect or the level left
HL-60 [6] = experiment: Cell cycle arrest in human HL-60 cells assessed as decrease in accumulation of cells at G2/M-phase at 2.29 uM measured after 24 hrs by propidium iodide staining based flow cytometry relative to control; set-up: scale not given: the % may be the effect or the level left

| SMILES | Activity (HL-60 [1]) | GI50 (SR) | TGI (SR) | CC50 (SR; read-out: LC50 (the source's name)) | fold change (FC) (HL-60 [2]) | Activity (HL-60 [3]) | fold change (FC) (HL-60 [4]) | Activity (HL-60 [5]) | Activity (HL-60 [6]) |
| --- | --- | --- | --- | --- | --- | --- | --- | --- | --- |
| CCOc1cc(/C=N/Nc2nc(-c3cccc([N+](=O)[O-])c3)cs2)ccc1O | 63.5% | 3.07 µM | > 100 µM | > 100 µM | 1.28 | 2.5% |  |  |  |
| O=[N+]([O-])c1cc(/C=N/Nc2nc(-c3ccc(Cl)cc3)cs2)ccc1Cl |  |  |  |  |  |  | 1.13 | 7.3% | 12.8% |
